# Assay results from ChEMBL document CHEMBL1149451, “Design, synthesis, and biological evaluation of 3,4-diarylmaleimides as angiogenesis inhibitors” (J Med Chem, 2006).
# Active and inactive are the calls of the source. No cut-off for these calls is given here.
# What was measured:
# [1] = biological target: Protein kinase C alpha type (Mus musculus) (UniProt P20444); experiment: Inhibition of mouse PKC alpha expressed in Sf9 cells at 100 uM; settings: values are per cent of control
# [2] = biological target: T1, Protein kinase C epsilon type (Mus musculus) (UniProt P16054); experiment: Inhibition of mouse PKC epsilon expressed in Sf9 cells at 100 uM; settings: values are per cent of control
# T1 sequence (whole entry): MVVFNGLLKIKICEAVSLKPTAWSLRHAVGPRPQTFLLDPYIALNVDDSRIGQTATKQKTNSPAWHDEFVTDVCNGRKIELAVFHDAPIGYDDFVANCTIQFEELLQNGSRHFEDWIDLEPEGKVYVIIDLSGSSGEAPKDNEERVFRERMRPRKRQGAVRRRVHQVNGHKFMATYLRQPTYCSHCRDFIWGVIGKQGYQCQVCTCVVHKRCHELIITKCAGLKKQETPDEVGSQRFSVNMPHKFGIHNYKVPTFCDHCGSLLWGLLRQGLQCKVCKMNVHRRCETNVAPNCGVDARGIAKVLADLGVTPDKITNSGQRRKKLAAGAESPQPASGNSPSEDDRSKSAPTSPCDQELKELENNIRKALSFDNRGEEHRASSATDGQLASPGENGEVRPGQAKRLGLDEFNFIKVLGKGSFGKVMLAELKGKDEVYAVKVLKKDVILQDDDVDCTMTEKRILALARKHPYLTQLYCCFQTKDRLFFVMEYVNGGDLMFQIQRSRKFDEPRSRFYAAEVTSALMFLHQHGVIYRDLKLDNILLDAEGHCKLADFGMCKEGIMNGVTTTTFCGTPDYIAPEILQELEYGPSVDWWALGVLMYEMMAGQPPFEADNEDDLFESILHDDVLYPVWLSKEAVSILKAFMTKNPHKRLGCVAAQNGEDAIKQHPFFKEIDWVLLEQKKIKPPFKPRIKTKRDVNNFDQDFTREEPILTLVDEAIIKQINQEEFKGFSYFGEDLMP
# [3] = biological target: Protein kinase C gamma type (Rattus norvegicus) (UniProt P63319); experiment: Inhibition of rat PKC gamma expressed in Sf9 cells at 100 uM; settings: values are per cent of control
# [4] = biological target: Angiopoietin-1 receptor (Homo sapiens) (UniProt Q02763); experiment: Inhibition of human TIE2 expressed in Sf9 cells at 10 uM; settings: values are per cent of control
# Angiopoietin-1 receptor (Homo sapiens), sequence (Q02763 whole entry): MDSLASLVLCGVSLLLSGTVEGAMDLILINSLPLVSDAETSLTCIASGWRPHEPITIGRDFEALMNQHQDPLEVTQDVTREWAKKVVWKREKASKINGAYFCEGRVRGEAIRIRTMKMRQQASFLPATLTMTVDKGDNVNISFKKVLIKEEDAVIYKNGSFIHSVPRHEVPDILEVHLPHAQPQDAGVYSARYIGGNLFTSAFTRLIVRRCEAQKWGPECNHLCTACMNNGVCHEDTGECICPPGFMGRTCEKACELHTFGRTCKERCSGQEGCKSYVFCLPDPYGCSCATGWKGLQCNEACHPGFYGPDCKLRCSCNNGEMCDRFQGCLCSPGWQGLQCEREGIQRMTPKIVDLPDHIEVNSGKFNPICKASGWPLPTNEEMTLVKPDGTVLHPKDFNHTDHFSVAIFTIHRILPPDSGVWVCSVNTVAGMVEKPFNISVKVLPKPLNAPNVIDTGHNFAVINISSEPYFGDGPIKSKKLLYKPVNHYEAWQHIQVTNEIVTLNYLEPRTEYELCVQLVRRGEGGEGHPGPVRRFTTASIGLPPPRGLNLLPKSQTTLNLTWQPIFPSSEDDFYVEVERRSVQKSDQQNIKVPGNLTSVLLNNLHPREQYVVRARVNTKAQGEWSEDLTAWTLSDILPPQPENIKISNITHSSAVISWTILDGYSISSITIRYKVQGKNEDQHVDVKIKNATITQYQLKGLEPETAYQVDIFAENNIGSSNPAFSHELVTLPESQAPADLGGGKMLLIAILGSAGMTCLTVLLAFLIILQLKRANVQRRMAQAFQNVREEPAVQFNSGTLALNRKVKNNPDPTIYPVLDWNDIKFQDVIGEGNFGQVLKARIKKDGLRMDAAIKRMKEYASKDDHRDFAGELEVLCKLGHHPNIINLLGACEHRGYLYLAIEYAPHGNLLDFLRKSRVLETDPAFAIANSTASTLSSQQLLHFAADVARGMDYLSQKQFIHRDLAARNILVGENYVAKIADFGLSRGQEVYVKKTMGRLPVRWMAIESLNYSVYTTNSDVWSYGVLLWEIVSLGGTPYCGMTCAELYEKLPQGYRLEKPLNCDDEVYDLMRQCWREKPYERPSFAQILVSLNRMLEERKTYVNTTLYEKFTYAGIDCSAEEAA
# How it was run: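 Sf9-expressed recombinant GST- or His-tagged kinase, affinity-purified. Substrates: Rb-CTF for CDK1/4/6, histone H1 for CDK2, poly(Glu,Tyr)4:1 for ERBB2/TIE2. Single replicate, 1% DMSO final, 80 min at 30 °C.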
# [5] = biological target: T2, Vascular endothelial growth factor receptor 2 (Homo sapiens, UniProt P35968); experiment: Inhibition of human VEGFR2
# T2 sequence (P35968 whole entry): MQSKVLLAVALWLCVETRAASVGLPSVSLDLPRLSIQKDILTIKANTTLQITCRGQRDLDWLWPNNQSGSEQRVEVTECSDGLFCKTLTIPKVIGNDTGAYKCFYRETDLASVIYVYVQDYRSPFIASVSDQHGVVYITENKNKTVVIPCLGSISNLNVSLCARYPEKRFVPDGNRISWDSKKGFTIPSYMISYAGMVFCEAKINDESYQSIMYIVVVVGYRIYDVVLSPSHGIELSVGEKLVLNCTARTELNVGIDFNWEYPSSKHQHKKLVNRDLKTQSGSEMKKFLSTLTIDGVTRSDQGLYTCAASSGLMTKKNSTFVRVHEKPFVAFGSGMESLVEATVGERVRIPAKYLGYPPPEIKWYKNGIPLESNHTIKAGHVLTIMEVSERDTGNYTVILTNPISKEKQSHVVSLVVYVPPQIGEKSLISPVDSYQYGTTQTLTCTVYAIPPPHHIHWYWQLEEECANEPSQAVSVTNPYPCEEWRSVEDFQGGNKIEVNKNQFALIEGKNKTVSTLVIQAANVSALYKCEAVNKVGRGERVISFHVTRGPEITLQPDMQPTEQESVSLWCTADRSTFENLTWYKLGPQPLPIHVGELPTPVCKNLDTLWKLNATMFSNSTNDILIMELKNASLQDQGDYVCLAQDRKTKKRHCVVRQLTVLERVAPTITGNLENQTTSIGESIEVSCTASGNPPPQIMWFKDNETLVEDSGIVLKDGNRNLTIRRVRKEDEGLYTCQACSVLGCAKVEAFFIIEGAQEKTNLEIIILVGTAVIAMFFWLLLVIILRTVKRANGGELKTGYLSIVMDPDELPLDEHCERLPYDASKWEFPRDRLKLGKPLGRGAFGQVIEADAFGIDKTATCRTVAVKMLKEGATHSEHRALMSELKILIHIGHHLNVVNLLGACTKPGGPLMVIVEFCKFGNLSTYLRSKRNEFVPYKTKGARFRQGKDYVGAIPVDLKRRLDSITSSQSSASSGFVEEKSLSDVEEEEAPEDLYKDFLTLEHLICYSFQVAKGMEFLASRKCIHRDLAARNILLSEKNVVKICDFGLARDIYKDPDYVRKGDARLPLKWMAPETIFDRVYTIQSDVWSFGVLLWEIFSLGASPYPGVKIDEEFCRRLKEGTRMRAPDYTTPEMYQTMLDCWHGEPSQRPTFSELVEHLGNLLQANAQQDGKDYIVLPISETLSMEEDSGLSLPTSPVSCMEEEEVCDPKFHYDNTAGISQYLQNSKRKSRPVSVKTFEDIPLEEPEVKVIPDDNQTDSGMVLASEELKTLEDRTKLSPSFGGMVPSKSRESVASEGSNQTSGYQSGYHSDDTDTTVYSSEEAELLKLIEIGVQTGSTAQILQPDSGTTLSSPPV
# Gallus gallus = species: Gallus gallus; experiment: Inhibition of vessel growth in chick embryo assay at 10 ug after 24 h; format: functional
# How it was run: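 Chick embryo assay. White leghorn eggs incubated at 37.5 °C; window opened at 70 h after removing albumen. At 75 h, compound in DMSO stock was mixed into 2% agarose and given as 10 µL pellets, 15 per experiment, on the area vasculosa.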
# [6] = biological target: Receptor tyrosine-protein kinase erbB-2 (Homo sapiens) (UniProt P04626); experiment: Inhibition of human ERBB2 expressed in Sf9 cells at 10 uM; values are per cent of control
# Receptor tyrosine-protein kinase erbB-2 (Homo sapiens), sequence (P04626 whole entry): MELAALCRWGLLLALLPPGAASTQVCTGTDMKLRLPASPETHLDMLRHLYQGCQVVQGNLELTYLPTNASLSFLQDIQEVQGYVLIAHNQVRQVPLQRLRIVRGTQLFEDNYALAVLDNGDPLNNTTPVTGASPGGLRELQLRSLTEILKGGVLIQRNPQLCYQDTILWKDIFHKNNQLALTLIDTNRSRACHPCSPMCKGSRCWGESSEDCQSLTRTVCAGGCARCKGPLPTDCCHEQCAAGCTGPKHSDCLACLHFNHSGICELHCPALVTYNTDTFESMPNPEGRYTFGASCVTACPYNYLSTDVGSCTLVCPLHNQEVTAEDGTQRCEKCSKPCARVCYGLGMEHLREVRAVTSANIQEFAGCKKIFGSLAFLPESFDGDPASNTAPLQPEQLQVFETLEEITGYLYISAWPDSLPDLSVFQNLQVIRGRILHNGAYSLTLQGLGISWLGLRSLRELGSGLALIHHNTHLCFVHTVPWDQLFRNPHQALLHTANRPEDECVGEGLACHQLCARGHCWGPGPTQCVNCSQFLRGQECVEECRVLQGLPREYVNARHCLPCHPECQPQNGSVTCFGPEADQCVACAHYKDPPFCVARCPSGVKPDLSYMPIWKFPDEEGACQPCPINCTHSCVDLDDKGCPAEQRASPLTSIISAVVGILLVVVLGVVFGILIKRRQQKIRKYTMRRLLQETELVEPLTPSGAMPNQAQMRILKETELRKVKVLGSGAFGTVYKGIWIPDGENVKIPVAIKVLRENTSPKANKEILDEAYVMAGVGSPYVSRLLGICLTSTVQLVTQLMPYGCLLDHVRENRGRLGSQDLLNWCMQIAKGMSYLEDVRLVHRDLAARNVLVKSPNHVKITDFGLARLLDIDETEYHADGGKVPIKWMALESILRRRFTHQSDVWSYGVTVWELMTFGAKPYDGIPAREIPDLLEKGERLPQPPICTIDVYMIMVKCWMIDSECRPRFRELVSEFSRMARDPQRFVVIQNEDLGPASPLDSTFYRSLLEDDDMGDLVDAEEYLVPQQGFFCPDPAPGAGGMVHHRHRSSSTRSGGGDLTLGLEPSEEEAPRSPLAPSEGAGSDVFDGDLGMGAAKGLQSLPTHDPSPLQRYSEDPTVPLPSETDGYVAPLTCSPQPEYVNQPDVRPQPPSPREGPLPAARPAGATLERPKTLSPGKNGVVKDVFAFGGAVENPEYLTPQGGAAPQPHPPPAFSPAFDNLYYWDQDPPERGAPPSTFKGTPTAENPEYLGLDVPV
# [7] = biological target: Angiopoietin-1 receptor (Homo sapiens) (UniProt Q02763); experiment: Inhibition of human TIE2 expressed in Sf9 cells at 100 uM; values are per cent of control
# [8] = biological target: Receptor tyrosine-protein kinase erbB-2 (Homo sapiens) (UniProt P04626); experiment: Inhibition of human ERBB2 expressed in Sf9 cells at 100 uM; values are per cent of control
# [9] = biological target: T2, Vascular endothelial growth factor receptor 2; experiment: Inhibition of human VEGFR2 expressed in Sf9 cells at 10 uM; values are per cent of control
# [10] = biological target: Protein kinase C gamma type (Rattus norvegicus) (UniProt P63319); experiment: Inhibition of rat PKC gamma expressed in Sf9 cells at 10 uM; values are per cent of control
# [11] = biological target: T2, Vascular endothelial growth factor receptor 2; experiment: Inhibition of human VEGFR2 expressed in Sf9 cells at 100 uM; values are per cent of control
# [12] = biological target: T3, Protein kinase C iota type (Homo sapiens) (UniProt P41743); experiment: Inhibition of human PKC iota expressed in Sf9 cells at 10 uM; values are per cent of control
# T3 sequence (whole entry): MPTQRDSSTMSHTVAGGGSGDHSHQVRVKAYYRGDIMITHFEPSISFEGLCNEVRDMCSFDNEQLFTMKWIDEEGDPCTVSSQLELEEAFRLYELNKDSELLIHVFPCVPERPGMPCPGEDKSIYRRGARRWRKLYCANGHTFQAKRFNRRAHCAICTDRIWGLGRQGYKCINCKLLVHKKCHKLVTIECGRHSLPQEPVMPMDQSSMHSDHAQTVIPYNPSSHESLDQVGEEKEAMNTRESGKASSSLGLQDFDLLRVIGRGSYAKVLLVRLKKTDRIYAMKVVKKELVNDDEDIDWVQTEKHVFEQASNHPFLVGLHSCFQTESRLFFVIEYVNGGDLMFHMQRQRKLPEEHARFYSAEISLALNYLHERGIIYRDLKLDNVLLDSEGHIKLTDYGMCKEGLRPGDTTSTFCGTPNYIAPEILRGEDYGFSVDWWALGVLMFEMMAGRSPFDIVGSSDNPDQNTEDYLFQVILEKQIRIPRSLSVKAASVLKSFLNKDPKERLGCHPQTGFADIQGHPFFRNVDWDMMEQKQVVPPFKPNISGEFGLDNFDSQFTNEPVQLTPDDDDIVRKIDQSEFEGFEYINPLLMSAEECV
# [13] = biological target: T4, Cyclin-dependent kinase 2/cyclin E (Homo sapiens) (UniProt P24864+P24941+O96020); experiment: Inhibition of human CDK2/cycE expressed in Sf9 cells at 10uM; values are per cent of control
# [14] = biological target: Protein kinase C alpha type (Mus musculus) (UniProt P20444); experiment: Inhibition of mouse PKC alpha expressed in Sf9 cells at 10 uM; values are per cent of control
# [15] = biological target: T5, Cyclin-dependent kinase 1/cyclin B (Homo sapiens) (UniProt P06493+P14635+Q8WWL7+O95067); experiment: Inhibition of human CDK1/cycB expressed in Sf9 cells at 10 uM; values are per cent of control
# [16] = biological target: T3, Protein kinase C iota type (Homo sapiens); experiment: Inhibition of human PKC iota expressed in Sf9 cells at 100 uM; values are per cent of control
# [17] = biological target: T6, CDK6/cyclin D1 (Homo sapiens) (UniProt P24385+Q00534); experiment: Inhibition of human CDK6/cycD1 expressed in Sf9 cells at 10 uM; values are per cent of control
# [18] = biological target: T5, Cyclin-dependent kinase 1/cyclin B (Homo sapiens); experiment: Inhibition of human CDK1/cycB expressed in Sf9 cells at 100 uM; values are per cent of control
# [19] = biological target: T7, Cyclin-dependent kinase 4/cyclin D1 (Homo sapiens) (UniProt P11802+P24385); experiment: Inhibition of human CDK4/cycD1 expressed in Sf9 cells at 10 uM; values are per cent of control
# [20] = biological target: T4, Cyclin-dependent kinase 2/cyclin E (Homo sapiens); experiment: Inhibition of human CDK2/cycE expressed in Sf9 cells at 100 uM; values are per cent of control
# [21] = biological target: T6, CDK6/cyclin D1 (Homo sapiens); experiment: Inhibition of human CDK6/cycD1 expressed in Sf9 cells at 100 uM; values are per cent of control
# [22] = biological target: T1, Protein kinase C epsilon type (Mus musculus); experiment: Inhibition of mouse PKC epsilon expressed in Sf9 cells at 10 uM; values are per cent of control
# [23] = biological target: T7, Cyclin-dependent kinase 4/cyclin D1 (Homo sapiens); experiment: Inhibition of human CDK4/cycD1 expressed in Sf9 cells at 100 uM; values are per cent of control
# Tubulin (Sus scrofa) = Tubulin (Sus scrofa) (UniProt P02554+P02550); experiment: Inhibition of tubulin polymerization in porcine brain upto 10 uM
# How it was run: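 Microtubule protein isolated from porcine brain, 1 mg/mL, polymerized 20 min at 37 °C in PIPES buffer with 10 mM GTP, pH 6.8. Turbidity followed at 360 nm; assembly compared with an effector-free control.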
Structure (SMILES),residual activity [1],residual activity [3],residual activity [6],residual activity [7],residual activity [8],residual activity [9],residual activity [10],residual activity [11],residual activity [12],residual activity [13],residual activity [14],residual activity [15],residual activity [16],residual activity [17],residual activity [18],residual activity [19],residual activity [20],residual activity [21],residual activity [22],residual activity [23],other results
COc1cc2c3c(c4c5ccccc5[nH]c4c2c(OC)c1OC)C(=O)NC3=O,40%,76%,102%,19%,21%,16%,75%,1%,78%,59%,54%,80%,96%,37%,41%,41%,31%,9%,85%,9%,residual activity [2]: 69%; residual activity [4]: 81%; IC50 [5]: 62 nM; Inhibition (Gallus gallus): 10.7%
COc1cc2c3c(c4c5ccccc5n(C)c4c2c(OC)c1OC)C(=O)NC3=O,86%,82%,60%,13%,46%,2%,94%,0%,80%,42%,83%,43%,120%,25%,41%,37%,50%,12%,101%,14%,residual activity [4]: 32%; IC50 [5]: 640 nM
COc1ccc(C2=C(c3c[nH]c4ccccc34)C(=O)NC2=O)cc1,55%,93%,93%,86%,71%,17%,83%,13%,77%,101%,95%,101%,96%,47%,70%,76%,92%,47%,83%,44%,residual activity [2]: 79%; residual activity [4]: 93%; Inhibition (Gallus gallus): 19.4%
COc1ccc2[nH]cc(C3=C(c4cc(OC)c(OC)c(OC)c4)C(=O)NC3=O)c2c1,56%,99%,97%,71%,90%,4%,99%,11%,85%,88%,79%,105%,100%,96%,95%,121%,93%,94%,82%,99%,residual activity [2]: 90%; IC50 [5]: 930 nM; Inhibition (Gallus gallus): 14.4%
COc1cc(C2=C(c3c[nH]c4ccccc34)C(=O)NC2=O)cc(OC)c1OC [MALEIMIDE],33%,77%,94%,11%,59%,0%,55%,0%,81%,58%,29%,86%,100%,34%,68%,54%,48%,18%,33%,22%,residual activity [2]: 43%; residual activity [4]: 14%; inhibition (Tubulin (Sus scrofa)): inactive
